For two compounds, growth, level, % of control and inhibition of growth results are on record in ChEMBL document CHEMBL1949585, “Design, synthesis and evaluation of telomerase inhibitory, hTERT repressing, and anti-proliferation activities of symmetrical 1,8-disubstituted amidoanthraquinones” (Eur J Med Chem, 2012).

The structures appear in SMILES notation.

The subject of one experiment is TK-10. Put plainly: Cytotoxicity against human TK10 cells assessed as cell growth at 10 uM relative to control. Format: functional. The note with it: read-out: Activity. An outline of the steps: (§1)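 Run in the NCI 60-cell human tumour panel. Cells were exposed to 10 µM compound, and growth was given as a percentage of untreated control cells set to 100%.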
The next experiment concerns MDA-MB-231. The experiment is described as follows: Cytotoxicity against human MDA-MB-231 cells assessed as cell growth at 10 uM relative to control. Type of experiment: functional. The note with it: read-out: Activity. An outline of the steps: (§2)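 Single-concentration screen in the NCI 60 human tumour cell line panel covering nine cancer types. Values are the mean growth percentage of compound-treated cells, with untreated control cells set as 100%.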

A further experiment has as its system HT-29. Put plainly: Cytotoxicity against human HT-29 cells assessed as cell growth at 10 uM relative to control. Type of experiment: functional. The note with it: read-out: Activity. An outline of the steps:
as §2

Another experiment concerns HOP-62. The experiment is described as follows: Cytotoxicity against human HOP62 cells assessed as cell growth at 10 uM relative to control. Format: functional. The note with it: read-out: Activity. An outline of the steps:
as §2

Another experiment relates to SN12C. The experiment is described as follows: Cytotoxicity against human SN12C cells assessed as cell growth at 10 uM relative to control. Format: functional. The note with it: read-out: Activity. An outline of the steps: as §2
In the next experiment the test system is MDA-MB-468. Put plainly: Cytotoxicity against human MDA-MB-468 cells assessed as cell growth at 10 uM relative to control. Type of experiment: functional. The note with it: read-out: Activity. An outline of the steps:
as §2

The next experiment deals with OVCAR-3. The experiment is described as follows: Cytotoxicity against human OVCAR3 cells assessed as cell growth at 10 uM relative to control. The note with it: read-out: Activity. Type of experiment: functional. In outline: as §2
For another experiment, the system named is CCRF-CEM. Put plainly: Cytotoxicity against human CCRF-CEM cells assessed as cell growth at 10 uM relative to control. Format: functional. The note with it: read-out: Activity. In outline: as §2
The next experiment relates to MDA-MB-435. The experiment is described as follows: Cytotoxicity against human MDA-MB-435 cells assessed as cell growth at 10 uM relative to control. Format: functional. The note with it: read-out: Activity. An outline of the steps:
as §2

In a further experiment the test system is SR. The experiment is described as follows: Cytotoxicity against human SR cells assessed as cell growth at 10 uM relative to control. The note with it: read-out: Activity. Format: functional. An outline of the steps:
as §1

A further experiment deals with UO-31. The experiment is described as follows: Cytotoxicity against human UO31 cells assessed as cell growth at 10 uM relative to control. The note with it: read-out: Activity. Type of experiment: functional. An outline of the steps:
as §1

The next experiment has as its system KM12. The experiment is described as follows: Cytotoxicity against human KM12 cells assessed as cell growth at 10 uM relative to control. Type of experiment: functional. The note with it: read-out: Activity. In outline:
as §2

In a further experiment the test system is OVCAR-8. The experiment is described as follows: Cytotoxicity against human OVCAR8 cells assessed as cell growth at 10 uM relative to control. Type of experiment: functional. The note with it: read-out: Activity. An outline of the steps:
as §2

For the next experiment, the system named is UACC-62. The experiment is described as follows: Cytotoxicity against human UACC62 cells assessed as cell growth at 10 uM relative to control. The note with it: read-out: Activity. Format: functional. In outline: as §1
The next experiment has as its system SF-268. Put plainly: Cytotoxicity against human SF268 cells assessed as cell growth at 10 uM relative to control. The note with it: read-out: Activity. Type of experiment: functional. In outline:
as §2

Another experiment concerns UACC-257. Put plainly: Cytotoxicity against human UACC257 cells assessed as cell growth at 10 uM relative to control. Format: functional. The note with it: read-out: Activity. An outline of the steps:
as §1

Another experiment concerns NCI-H23. The experiment is described as follows: Cytotoxicity against human NCI-H23 cells assessed as cell growth at 10 uM relative to control. Format: functional. The note with it: read-out: Activity. An outline of the steps:
as §2

The subject of the next experiment is NCI-H460. The experiment is described as follows: Cytotoxicity against human NCI-H460 cells assessed as cell growth at 10 uM relative to control. Format: functional. The note with it: read-out: Activity. In outline: as §2
Experiment [1] in a line: Inhibition of human TERT expression in H1299 cells at 100 uM after 24 hrs by secreted alkaline phosphatase reporter gene assay relative to control; values are per cent of control. The note with it: NCI-H1299.
The next experiment concerns SK-MEL-5. The experiment is described as follows: Cytotoxicity against human SK-MEL-5 cells assessed as cell growth at 10 uM relative to control. Type of experiment: functional. The note with it: read-out: Activity. An outline of the steps: as §2
Another experiment has as its system RPMI-8226. The experiment is described as follows: Growth inhibition of human RPMI8226 cells at 10 uM relative to control. Format: functional. The note with it: read-out: GI. An outline of the steps:
as §1

Turning to `CCN(CC)CC(=O)Nc1cccc2c1C(=O)c1c(NC(=O)CN(CC)CC)cccc1C2=O`, the growth at 10 µM with TK-10 is 105%; in the experiment on MDA-MB-231 it was 91.2%; in the experiment with HT-29 it was 101%; in the experiment with HOP-62 it was 88.3%; in the experiment on SN12C it was 92.1%; in the experiment on MDA-MB-468 it was 86.6%. Moreover, the growth at 10 µM in the experiment with OVCAR-3 stood at 161%; in the experiment on CCRF-CEM, 84.6%; with MDA-MB-435, 103%; in the experiment with SR, 88.5%; with UO-31, 87.3%; in the experiment with KM12, 119%. For the same compound, the growth at 10 µM turned out to be 91.2% with OVCAR-8; 93.5% in the experiment with UACC-62; 138% with SF-268; 105% in the experiment on UACC-257; 97.1% with NCI-H23; 97.2% with NCI-H460. In addition, the growth at 10 µM in the experiment with SK-MEL-5 worked out at 101%. This compound returned a level, % of control in [1] of 42%.

For `COC(=O)CNCC(=O)Nc1cccc2c1C(=O)c1c(NC(=O)CNCC(=O)OC)cccc1C2=O`, the growth at 10 µM worked out at 84.9% with TK-10; 90.2% with MDA-MB-231; 96.3% with HT-29; 108% with HOP-62; 90.4% in the experiment on SN12C; 83.8% in the experiment with MDA-MB-468. Further, the growth at 10 µM in the experiment with OVCAR-3 came out at 89.9%; with CCRF-CEM, 64.4%; in the experiment with MDA-MB-435, 102%; in the experiment with UO-31 it was 88.9%; with KM12, 107%; with OVCAR-8, 96.3%. Further, the growth at 10 µM worked out at 90.3% with UACC-62; 100% with SF-268; 92.4% with UACC-257; 95.2% with NCI-H23; 95.1% in the experiment on NCI-H460; 94.3% in the experiment with SK-MEL-5. For the same compound, the inhibition of growth at 10 µM in the experiment on RPMI-8226 was 31.4%. The compound further had a level, % of control in experiment [1] of 12%.
